# Reference: PMC7935732 (Targeted Oncology, 2021)
# Tested on: Chinese patients with advanced and/or metastatic cancers
# Experiment: Safety and tolerability
# Format: in vivo, human
# Settings: for Anemia TEAE / Blood bilirubin increased TEAE / Diarrhea TEAE / Embolism TEAE / Hyponatraemia TEAE / Leukopenia (white blood cell count decreased) TEAE / Lung infection TEAE / Malaise TEAE / Muscular weakness TEAE / Neutropenia (neutrophil count decreased) TEAE / Patients with ≥ 1 TEAE of Grade ≥ 3 / Thrombocytopenia (platelet count decreased) TEAE / Vomiting TEAE: Grade 3
# Outline: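 Safety set: all patients with ≥ 1 dose. Patient-reported AEs were collected during treatment; chemistry, hematology and urinalysis were done at protocol time points. Laboratory and non-laboratory AEs were graded by CTCAE v4.0 and summarized by cohort.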
smiles,measurement,setting,value
CCN1CCN(Cc2ccc(Nc3ncc(F)c(-c4cc(F)c5nc(C)n(C(C)C)c5c4)n3)nc2)CC1 [abemaciclib],Grade 5 TEAE of respiratory failure,150 mg cohort,^aOne patient reported Grade 5 TEAE of respiratory failure in 150 mg cohort
same,Patients who discontinued study treatment due to leukopenia,150 mg cohort,1 patient
same,Patients with dose reduction from 150 to 100 mg during Cycle 1,150 mg cohort,5 patients
same,"Alanine aminotransferase increased, TEAE any grade",150 mg every 12 h (n = 12),5 (41.7) n (%)
same,"Anemia, TEAE any grade",150 mg every 12 h (n = 12),7 (58.3) n (%)
same,"Bilirubin increased, TEAE any grade",150 mg every 12 h (n = 12),4 (33.3) n (%)
same,"Blood creatinine increased, TEAE any grade",150 mg every 12 h (n = 12),6 (50.0) n (%)
same,"Cough, TEAE any grade",150 mg every 12 h (n = 12),4 (33.3) n (%)
same,"Decreased appetite, TEAE any grade",150 mg every 12 h (n = 12),9 (75.0) n (%)
same,"Diarrhea, TEAE any grade",150 mg every 12 h (n = 12),9 (75.0) n (%)
same,"Leukopenia (white blood cell count decreased), TEAE any grade",150 mg every 12 h (n = 12),9 (75.0) n (%)
same,"Localized edema, TEAE any grade",150 mg every 12 h (n = 12),3 (25.0) n (%)
same,"Malaise, TEAE any grade",150 mg every 12 h (n = 12),7 (58.3) n (%)
same,"Nausea, TEAE any grade",150 mg every 12 h (n = 12),3 (25.0) n (%)
same,"Neutropenia (neutrophil count decreased), TEAE any grade",150 mg every 12 h (n = 12),10 (83.3) n (%)
same,Patients with ≥ 1 TEAE (any grade),150 mg every 12 h (n = 12),12 (100.0) n (%)
same,"Thrombocytopenia (platelet count decreased), TEAE any grade",150 mg every 12 h (n = 12),6 (50.0) n (%)
same,"Vomiting, TEAE any grade",150 mg every 12 h (n = 12),4 (33.3) n (%)
same,Patients reporting SAE of pulmonary embolism,200 mg cohort,3 patients
same,Patients reporting SAE of urinary tract infection,200 mg cohort,1 patient
same,Patients with dose reduction from 200 to 150 mg during Cycle 1,200 mg cohort,2 patients
same,"Alanine aminotransferase increased, TEAE any grade",200 mg every 12 h (n = 13),2 (15.4) n (%)
same,"Anemia, TEAE any grade",200 mg every 12 h (n = 13),5 (38.5) n (%)
same,"Bilirubin increased, TEAE any grade",200 mg every 12 h (n = 13),1 (7.7) n (%)
same,"Blood creatinine increased, TEAE any grade",200 mg every 12 h (n = 13),8 (61.5) n (%)
same,"Cough, TEAE any grade",200 mg every 12 h (n = 13),4 (30.8) n (%)
same,"Decreased appetite, TEAE any grade",200 mg every 12 h (n = 13),6 (46.2) n (%)
same,"Diarrhea, TEAE any grade",200 mg every 12 h (n = 13),11 (84.6) n (%)
same,"Leukopenia (white blood cell count decreased), TEAE any grade",200 mg every 12 h (n = 13),7 (53.8) n (%)
same,"Localized edema, TEAE any grade",200 mg every 12 h (n = 13),2 (15.4) n (%)
same,"Malaise, TEAE any grade",200 mg every 12 h (n = 13),6 (46.2) n (%)
same,"Nausea, TEAE any grade",200 mg every 12 h (n = 13),6 (46.2) n (%)
same,"Neutropenia (neutrophil count decreased), TEAE any grade",200 mg every 12 h (n = 13),9 (69.2) n (%)
same,Patients with ≥ 1 TEAE (any grade),200 mg every 12 h (n = 13),13 (100.0) n (%)
same,"Thrombocytopenia (platelet count decreased), TEAE any grade",200 mg every 12 h (n = 13),5 (38.5) n (%)
same,"Vomiting, TEAE any grade",200 mg every 12 h (n = 13),4 (30.8) n (%)
same,Anemia TEAE,150 mg (n = 12),2 (16.7) n (%)
same,Blood bilirubin increased TEAE,150 mg (n = 12),1 (8.3) n (%)
same,Diarrhea TEAE,150 mg (n = 12),1 (8.3) n (%)
same,Embolism TEAE,150 mg (n = 12),1 (8.3) n (%)
same,Hyponatraemia TEAE,150 mg (n = 12),2 (16.7) n (%)
same,Leukopenia (white blood cell count decreased) TEAE,150 mg (n = 12),0 n (%)
same,Lung infection TEAE,150 mg (n = 12),1 (8.3) n (%)
same,Malaise TEAE,150 mg (n = 12),1 (8.3) n (%)
same,Muscular weakness TEAE,150 mg (n = 12),1 (8.3) n (%)
same,Neutropenia (neutrophil count decreased) TEAE,150 mg (n = 12),5 (41.7) n (%)
same,Patients with ≥ 1 TEAE of Grade ≥ 3,150 mg (n = 12),8 (66.7) n (%)
same,Thrombocytopenia (platelet count decreased) TEAE,150 mg (n = 12),3 (25.0) n (%)
same,Vomiting TEAE,150 mg (n = 12),0 n (%)
same,Anemia TEAE,200 mg (n = 13),0 n (%)
same,Blood bilirubin increased TEAE,200 mg (n = 13),0 n (%)
same,Diarrhea TEAE,200 mg (n = 13),3 (23.1) n (%)
same,Embolism TEAE,200 mg (n = 13),0 n (%)
same,Hyponatraemia TEAE,200 mg (n = 13),0 n (%)
same,Leukopenia (white blood cell count decreased) TEAE,200 mg (n = 13),3 (23.1) n (%)
same,Lung infection TEAE,200 mg (n = 13),0 n (%)
same,Malaise TEAE,200 mg (n = 13),0 n (%)
same,Muscular weakness TEAE,200 mg (n = 13),0 n (%)
same,Neutropenia (neutrophil count decreased) TEAE,200 mg (n = 13),3 (23.1) n (%)
same,Patients with ≥ 1 TEAE of Grade ≥ 3,200 mg (n = 13),6 (46.2) n (%)
same,Thrombocytopenia (platelet count decreased) TEAE,200 mg (n = 13),2 (15.4) n (%)
same,Vomiting TEAE,200 mg (n = 13),0 n (%)
same,Anemia TEAE,Total (n = 25),2 (8.0) n (%)
same,Blood bilirubin increased TEAE,Total (n = 25),1 (4.0) n (%)
same,Diarrhea TEAE,Total (n = 25),4 (16.0) n (%)
same,Hyponatraemia TEAE,Total (n = 25),2 (8.0) n (%)
same,Leukopenia (white blood cell count decreased) TEAE,Total (n = 25),3 (12.0) n (%)
same,Lung infection TEAE,Total (n = 25),1 (4.0) n (%)
same,Malaise TEAE,Total (n = 25),1 (4.0) n (%)
same,Muscular weakness TEAE,Total (n = 25),1 (4.0) n (%)
